ChEMBL document CHEMBL1153507, “Synthesis, DNA intercalation and 3D QSAR analysis of cis-2,4,5-trisubstituted-1,3-dithiolanes as a novel class of antitumor agents” (2009)
Active and inactive are the calls of the source. The calls are words filed in the database; no cut-off is given here.

Assays:
CCRF S-180 [1] = test: Antitumor activity against mouse S180 cells implanted in ICR mouse assessed as tumor weight at 44.64 umol/kg/day, ip administered for 7 consecutive days after 24 hrs of tumor implantation measured after 24 hrs post dose; format: functional
Summary of the method: (§1)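 Male ICR mice aged 10–12 weeks, housed at 21 °C on a natural light cycle, carried S180 tumors. 24 h after implantation they were randomized into groups of 10. Daily ip dosing in 0.2 ml normal saline for 7 days: test agents 44.64 µmol/kg/day, cytarabine 89.28 µmol/kg/day, saline as negative control. Mice were killed 24 h after the last dose and tumors weighed. Inhibition = (control − treated)/control tumor weight. Mean ± SD.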

Calf thymus DNA [2] = test: Binding affinity to calf thymus DNA by spectroscopy; format: nucleic-acid assay; settings: Bos taurus
Summary of the method: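 UV-vis titration of calf thymus DNA (10 µM final) in PBS, pH 7.4. Compound from a 10 mM PBS stock was added in sequential aliquots to final 4–40 µM, and spectra were recorded after each addition. Compounds were transparent at 200–360 nm.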

Calf thymus DNA [3] = test: Binding affinity to calf thymus DNA by circular diachromic assay; format: nucleic-acid assay; settings: Bos taurus
Calf thymus DNA [4] = test: Binding affinity to calf thymus DNA assessed as hyperchromic effect by UV-vis spectrophotometry; settings: Bos taurus
CCRF S-180 [5] = test: Antitumor activity against mouse S180 cells xenografted in ip dosed ICR mouse assessed as inhibition of tumor weight administered for 7 consecutive days after 24 of hrs tumor implantation measured after 24 hrs post dose; format: functional, organism-based; summary of the method: as §1
CCRF S-180 [6] = test: Antitumor activity against mouse S180 cells implanted in ICR mouse assessed as tumor weight at 89.28 umol/kg/day, ip administered for 7 consecutive days after 24 hrs of tumor implantation measured after 24 hrs post dose; format: functional; summary of the method: as §1

## N=C(N)NCCC[C@H](N)C(=O)OC[C@@H]1S[C@H](CC=O)S[C@@H]1COC(=O)[C@@H](N)CCCNC(=N)N
CCRF S-180 [1]
  Activity: 0.778 g
Calf thymus DNA [2]
  Activity: Active
Calf thymus DNA [3]
  Activity: Active
Calf thymus DNA [4]
  Activity: Active

## NC(=O)CC[C@H](N)C(=O)OC[C@@H]1S[C@H](CC=O)S[C@@H]1COC(=O)[C@@H](N)CCC(N)=O
CCRF S-180 [1]
  Activity: 1.061 g
Calf thymus DNA [2]
  Activity: Active
Calf thymus DNA [3]
  Activity: Active
Calf thymus DNA [4]
  Activity: Active

## CC[C@H](C)[C@H](N)C(=O)OC[C@@H]1S[C@H](CC=O)S[C@@H]1COC(=O)[C@@H](N)[C@@H](C)CC
CCRF S-180 [1]
  Activity: 1.064 g
Calf thymus DNA [2]
  Activity: Active
Calf thymus DNA [3]
  Activity: Active
Calf thymus DNA [4]
  Activity: Active

## CSCC[C@H](N)C(=O)OC[C@@H]1S[C@H](CC=O)S[C@@H]1COC(=O)[C@@H](N)CCSC
CCRF S-180 [1]
  Activity: 1.139 g
Calf thymus DNA [2]
  Activity: Active
Calf thymus DNA [3]
  Activity: Active
Calf thymus DNA [4]
  Activity: Active

## N[C@@H](Cc1ccc(O)cc1)C(=O)OC[C@@H]1S[C@H](CC=O)S[C@@H]1COC(=O)[C@@H](N)Cc1ccc(O)cc1
CCRF S-180 [1]
  Activity: 0.529 g
CCRF S-180 [5]
  inhibition: Dose-dependent effect
Calf thymus DNA [2]
  Activity: Active
Calf thymus DNA [3]
  Activity: Active
Calf thymus DNA [4]
  Activity: Active

## CC(C)C[C@H](N)C(=O)OC[C@@H]1S[C@H](CC=O)S[C@@H]1COC(=O)[C@@H](N)CC(C)C
CCRF S-180 [1]
  Activity: 1.296 g
Calf thymus DNA [2]
  Activity: Active
Calf thymus DNA [3]
  Activity: Active
Calf thymus DNA [4]
  Activity: Active

## NC(=O)C[C@H](N)C(=O)OC[C@@H]1S[C@H](CC=O)S[C@@H]1COC(=O)[C@@H](N)CC(N)=O
CCRF S-180 [1]
  Activity: 0.855 g
Calf thymus DNA [2]
  Activity: Active
Calf thymus DNA [3]
  Activity: Active
Calf thymus DNA [4]
  Activity: Active

## N[C@@H](CCC(=O)O)C(=O)OC[C@@H]1S[C@H](CC=O)S[C@@H]1COC(=O)[C@@H](N)CCC(=O)O
CCRF S-180 [1]
  Activity: 1.051 g
Calf thymus DNA [2]
  Activity: Active
Calf thymus DNA [3]
  Activity: Active
Calf thymus DNA [4]
  Activity: Active

## Nc1ccn([C@@H]2O[C@H](CO)[C@@H](O)[C@@H]2O)c(=O)n1 [CYTARABINE]
CCRF S-180 [6]
  Activity: 0.582 g

## N[C@@H](CO)C(=O)OC[C@@H]1S[C@H](CC=O)S[C@@H]1COC(=O)[C@@H](N)CO
CCRF S-180 [1]
  Activity: 1.493 g
Calf thymus DNA [2]
  Activity: Active
Calf thymus DNA [3]
  Activity: Active
Calf thymus DNA [4]
  Activity: Active

## N[C@@H](Cc1ccccc1)C(=O)OC[C@@H]1S[C@H](CC=O)S[C@@H]1COC(=O)[C@@H](N)Cc1ccccc1
CCRF S-180 [1]
  Activity: 0.693 g
CCRF S-180 [5]
  inhibition: Dose-dependent effect
Calf thymus DNA [2]
  Activity: Active
Calf thymus DNA [3]
  Activity: Active
Calf thymus DNA [4]
  Activity: Active

## NCCCC[C@H](N)C(=O)OC[C@@H]1S[C@H](CC=O)S[C@@H]1COC(=O)[C@@H](N)CCCCN
CCRF S-180 [1]
  Activity: 0.989 g
Calf thymus DNA [2]
  Activity: Active
Calf thymus DNA [3]
  Activity: Active
Calf thymus DNA [4]
  Activity: Active

## O=CC[C@H]1S[C@@H](COC(=O)[C@@H]2CCCN2)[C@@H](COC(=O)[C@@H]2CCCN2)S1
CCRF S-180 [1]
  Activity: 1.446 g
Calf thymus DNA [2]
  Activity: Active
Calf thymus DNA [3]
  Activity: Active
Calf thymus DNA [4]
  Activity: Active

## N[C@@H](Cc1c[nH]c2ccccc12)C(=O)OC[C@@H]1S[C@H](CC=O)S[C@@H]1COC(=O)[C@@H](N)Cc1c[nH]c2ccccc12
CCRF S-180 [1]
  Activity: 0.954 g
Calf thymus DNA [2]
  Activity: Active
Calf thymus DNA [3]
  Activity: Active
Calf thymus DNA [4]
  Activity: Active

## N[C@@H](Cc1c[nH]cn1)C(=O)OC[C@@H]1S[C@H](CC=O)S[C@@H]1COC(=O)[C@@H](N)Cc1c[nH]cn1
CCRF S-180 [1]
  Activity: 1.076 g
Calf thymus DNA [2]
  Activity: Active
Calf thymus DNA [3]
  Activity: Active
Calf thymus DNA [4]
  Activity: Active

## NCC(=O)OC[C@@H]1S[C@H](CC=O)S[C@@H]1COC(=O)CN
CCRF S-180 [1]
  Activity: 0.723 g
CCRF S-180 [5]
  inhibition: Dose-dependent effect
Calf thymus DNA [2]
  Activity: Active
Calf thymus DNA [3]
  Activity: Active
Calf thymus DNA [4]
  Activity: Active

## CC(C)[C@H](N)C(=O)OC[C@@H]1S[C@H](CC=O)S[C@@H]1COC(=O)[C@@H](N)C(C)C (mixture of isomers)
CCRF S-180 [1]
  Activity: 1.114 g
Calf thymus DNA [2]
  Activity: Active
Calf thymus DNA [3]
  Activity: Active
Calf thymus DNA [4]
  Activity: Active

## C[C@H](N)C(=O)OC[C@@H]1S[C@H](CC=O)S[C@@H]1COC(=O)[C@H](C)N
CCRF S-180 [1]
  Activity: 1.213 g
Calf thymus DNA [2]
  Activity: Active
Calf thymus DNA [3]
  Activity: Active
Calf thymus DNA [4]
  Activity: Active

## C[C@@H](O)[C@H](N)C(=O)OC[C@@H]1S[C@H](CC=O)S[C@@H]1COC(=O)[C@@H](N)[C@@H](C)O
CCRF S-180 [1]
  Activity: 1.087 g
Calf thymus DNA [2]
  Activity: Active
Calf thymus DNA [3]
  Activity: Active
Calf thymus DNA [4]
  Activity: Active
